Assay results reported in publication PMC5814546 (Clinical Pharmacokinetics, 2017).
“Also recorded” adds a separate entry of the source. Read-outs that look alike come from different tables or passages of the source.

Experiments:
[1] = Phase I single ascending dose study of ALZ-801 loose-filled capsule; type: in vivo, human; settings: both, human, plasma, oral, 100 mg, Plasma tramiprosate t ½, mean ± SD
Outline: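 Single fasted oral loose-filled capsules; 172 mg in 36 healthy subjects over 50 y (parallel, randomized 1:1:1), 300 mg in 15 subjects over 50 y. Plasma sampled over 48 h into K3 EDTA on ice, spun 2000g 10 min 4 °C, stored at or below −20 °C. LC-MS assay; non-compartmental analysis; Tmax as median (range).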

[2] = Phase I multiple ascending dose study of ALZ-801 capsule and tablet; type: in vivo, human; settings: plasma; for AUC / Cmax / Tmax / half-life: both, human, oral; for Cmax: C max; for half-life: t ½; for lower C max for 265 mg tablet than 256.5 mg capsule: fed state
[3] = Single-dose ALZ-801 immediate-release tablet PK and food effect study; type: in vivo, human; settings: plasma; for Cmax: C max
[4] = Urine drug recovery, renal clearance and estimate of oral bioavailability; type: in vivo, human; settings: Cohort D, 24-h urine; for CL renal: both, human, urine and plasma, oral, 265 mg, CLr, mean ± SD
Outline: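 Cohort D: 265 mg immediate-release tablet in the fed state (meal 30 min pre-dose), once on day 1, twice daily days 2–6, once on day 7. Urine was collected over 24 h on days 1 and 7 and assayed by LC-MS (LLOQ 30 ng/mL ALZ-801, 100 ng/mL tramiprosate). Renal clearance was calculated as Ae divided by plasma AUC24.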

[5] = Bridging clinical dose analysis and projection of brain drug exposure; parameters: species or system human; settings: for projected plasma tramiprosate AUC12: oral ALZ-801 265 mg twice daily, steady state
Outline: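 Projected from human plasma tramiprosate AUC after oral tablet: linear regression of steady-state dose vs AUC for 205 and 342 mg fed, with accumulation factor from Study 2 day 7/day 1 and modelled Study 3 data. Benchmark was the plasma AUC12 of the earlier 150 mg twice-daily tramiprosate trial. Brain exposure scaled by rodent brain/plasma ratio (14C-tramiprosate, single and steady-state).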

[6] = molecular target: T1, organic anion transporter (OAT) 1 (Homo sapiens, UniProt Q4U2R8); assay: Effect on renal transporters; type: in vitro ADME; settings: concentrations up to 100 mM; data on file
T1 sequence (Q4U2R8 1-563): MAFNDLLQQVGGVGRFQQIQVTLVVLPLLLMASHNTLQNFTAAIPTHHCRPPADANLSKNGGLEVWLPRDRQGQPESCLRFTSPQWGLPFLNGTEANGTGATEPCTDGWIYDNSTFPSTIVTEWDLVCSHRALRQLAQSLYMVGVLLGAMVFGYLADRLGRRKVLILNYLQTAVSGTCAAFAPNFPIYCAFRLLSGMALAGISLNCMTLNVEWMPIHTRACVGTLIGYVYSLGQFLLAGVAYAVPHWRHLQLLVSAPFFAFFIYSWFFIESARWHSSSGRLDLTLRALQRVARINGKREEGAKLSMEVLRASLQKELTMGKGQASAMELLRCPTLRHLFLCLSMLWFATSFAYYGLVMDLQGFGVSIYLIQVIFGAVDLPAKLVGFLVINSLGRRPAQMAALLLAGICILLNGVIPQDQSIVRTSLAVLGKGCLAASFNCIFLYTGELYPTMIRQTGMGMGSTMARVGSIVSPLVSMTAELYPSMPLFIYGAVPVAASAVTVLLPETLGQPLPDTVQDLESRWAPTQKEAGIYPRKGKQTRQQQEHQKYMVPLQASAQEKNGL

OAT3 = molecular target: T2, OAT3 (Homo sapiens, UniProt Q8TCC7); assay: Effect on renal transporters; type: in vitro ADME; settings: concentrations up to 100 mM; data on file
T2 sequence (Q8TCC7 1-542): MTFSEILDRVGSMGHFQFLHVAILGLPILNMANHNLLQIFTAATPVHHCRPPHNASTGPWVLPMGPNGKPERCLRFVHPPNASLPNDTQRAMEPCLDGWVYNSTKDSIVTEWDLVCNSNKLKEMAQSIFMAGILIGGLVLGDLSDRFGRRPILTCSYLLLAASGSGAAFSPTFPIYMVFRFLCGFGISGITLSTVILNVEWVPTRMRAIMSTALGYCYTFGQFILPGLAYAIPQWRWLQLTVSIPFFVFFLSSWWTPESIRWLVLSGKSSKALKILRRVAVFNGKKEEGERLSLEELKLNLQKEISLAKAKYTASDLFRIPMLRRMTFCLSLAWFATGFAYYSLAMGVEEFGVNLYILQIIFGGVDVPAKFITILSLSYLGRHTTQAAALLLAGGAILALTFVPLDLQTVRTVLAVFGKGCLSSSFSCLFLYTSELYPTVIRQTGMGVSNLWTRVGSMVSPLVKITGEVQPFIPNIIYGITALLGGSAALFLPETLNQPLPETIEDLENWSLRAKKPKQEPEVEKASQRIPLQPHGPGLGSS

[7] = cited from earlier work; for ADAS-cog difference compared with placebo: oral tramiprosate
[8] = test system: brain amyloid plaque load; settings: chronic oral treatment, TgCRND8 mice; cited from earlier work
Aβ oligomers = settings: 1000-fold excess of tramiprosate, IMS-MS; cited from earlier work
[9] = Drug substance properties; type: physicochemical
[10] = Summary of clinical safety and tolerability in phase I SAD and MAD studies; type: in vivo, human
Outline: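 Healthy volunteers received oral ALZ-801 as capsule or tablet, fasted or fed, in single and multiple-dose placebo-controlled studies. AEs were logged from first dose to discharge and at a follow-up call, then coded with MedDRA v18.1. QTc and safety laboratory tests were monitored against withdrawal criteria. Summaries are given as cases or cases (%).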

[11] = 265 mg, AUC12, plasma, Day 1, fed, ALZ-801 tablet 265 mg (Cohort D), mean ± SD
[12] = 265 mg, AUC12, plasma, Day 7, fed, ALZ-801 tablet 265 mg twice daily (Cohort D), mean ± SD
[13] = 265 mg, AUC24, plasma, Day 1, fed, ALZ-801 tablet 265 mg (Cohort D), mean ± SD
[14] = 265 mg, AUC24, plasma, Day 7, fed, ALZ-801 tablet 265 mg twice daily (Cohort D), mean ± SD
[15] = 265 mg, Day 1, fed, ALZ-801 tablet 265 mg (Cohort D), mean ± SD
[16] = 265 mg, Day 7, fed, ALZ-801 tablet 265 mg twice daily (Cohort D), mean ± SD
[17] = 265 mg, T max, Day 1, fed, ALZ-801 tablet 265 mg (Cohort D), mean ± SD
[18] = 265 mg, T max, Day 7, fed, ALZ-801 tablet 265 mg twice daily (Cohort D), mean ± SD
[19] = 256.5 mg ALZ-801 capsules, day 1
[20] = day 7 vs day 1, 171 and 256.5 mg capsules, fasted
[21] = repeated 256.5 mg ALZ-801 capsules, day 7
[22] = 205 mg ALZ-801 tablets fed (Regimen C) vs fasted

NCCCS(=O)(=O)O [tramiprosate, 3-amino-1-propanesulfonic acid]
half-life ([1]; after tramiprosate LF capsule 100 mg): 5.9 ± 5.22 h
half-life ([1]; after tramiprosate MR tablet 100 mg): 4.99 ± 2.66 h
AUC [2, 11]: 3300 ± 608 ng·h/mL
AUC [2, 12]: 4100 ± 687 ng·h/mL
AUC [2, 13]: 3650 ± 670 ng·h/mL
AUC [2, 14]: 5020 ± 859 ng·h/mL
Cmax [2, 15]: 759 ± 163 ng/mL
Cmax [2, 16]: 865 ± 172 ng/mL
Tmax [2, 17]: 3.56 ± 0.88 h
Tmax [2, 18]: 2.9 ± 0.603 h
half-life [2, 15]: 8.94 ± 1.35 h
half-life [2, 16]: 36.1 ± 4.15 h
lower C max in fed than fasted state [2, 19]: approximately 13%
accumulation ratio AUC12 [2, 20]: 1.3
accumulation ratio C max [2, 20]: 1.2
lower C max for 265 mg tablet than 256.5 mg capsule ([2]; day 1): approximately 12%
lower C max for 265 mg tablets than 256.5 mg capsules ([2]; fed, day 7): 11%
lower C max in fed than fasted state [2, 21]: ~18%
half-life ([3]; human, oral, 171 mg): 12.9 h
Tmax ([3]; human, oral, 205 mg): 1.5 h
half-life ([3]; human, oral, 205 mg): 16.5 h
AUC(0-t) ([3]; human, oral, 205 mg, AUCt, 205 mg ALZ-801 tablets, fed (Regimen C)): 2990 ng·h/mL
Cmax ([3]; human, oral, 205 mg, 205 mg ALZ-801 tablets, fed (Regimen C)): 638 ng/mL
Cmax ([3]; human, oral, 342 mg, 342 mg ALZ-801 tablets, fed (Regimen D)): 978 ng/mL
delay of T max with food [3, 22]: approximately 30 min
reduced C max with food [3, 22]: 17%
fold increase in C max for 1.7-fold increase in dose ([3]; 342 mg (Regimen D) vs 205 mg ALZ-801 tablets, fed): 1.5 fold
interindividual variability for exposure ([3]; ALZ-801 tablet, fed and fasted states): 20–35%
Mean Ae ([4]; Day 1, ALZ-801 tablet 265 mg): 44.0 mg
Mean Ae ([4]; Day 7, ALZ-801 tablet 265 mg): 58.4 mg
CL renal ([4]; Day 1, ALZ-801 tablet 265 mg): 201 ± 48.2 mL/min
CL renal ([4]; Day 7, ALZ-801 tablet 265 mg): 194 ± 85.1 mL/min
projected plasma tramiprosate AUC12 ([5]; fasted): approximately 4844 ng/mL h
projected plasma tramiprosate AUC12 ([5]; fasted and fed combined): ~4502 ng·h/mL
projected plasma tramiprosate AUC12 ([5]; fed): ~4360 ng·h/mL
Projected brain average concentration (C ss,av) ([5]; projected steady state, ALZ-801 tablet 265 mg twice daily, humans, 14C method): approximately 550 nM
brain:plasma ratio (brain penetration), steady state ([5]; rodent, 14C method, projected after steady-state dosing): ~ 40%
effect on renal transporter [6]: no effect
effect on renal transporter (OAT3): no effect
ADAS-cog difference compared with placebo ([7]; APOE4 carriers): 2 point
ADAS-cog difference compared with placebo ([7]; APOE4 homozygous (APOE4/4) patients): 4 point
CSF drug levels ([7]; oral tramiprosate 150 mg twice daily for 78 weeks): 60 nM
mean plasma exposure AUC12 ([7]; tramiprosate 150 mg twice daily, 78 weeks, phase III): 4429 ng·h/mL
reduction in brain amyloid plaque load [8]: ~ 30%
formation of Aβ oligomers (Aβ oligomers): completely abrogated

CC(C)[C@H](N)C(=O)NCCCS(=O)(=O)O [ALZ-801, 3-(L-valyl) amino-1-propanesulfonic acid]
Tmax ([2]; 256.5 mg, T max, ALZ-801 capsule 171 and 256.5 mg, day 1, fasted): 0.5 h
Tmax ([2]; 256.5 mg, Tmax, Cohort C, capsule, fed, 256.5 mg QD, Day 1, median (range)): ~1 h
half-life ([2]; 256.5 mg, ALZ-801 capsule 171 and 256.5 mg, day 1, fasted): ~1 h
AUC [2, 11]: 10300 ng·h/mL
AUC [2, 12]: 11200 ng·h/mL
AUC [2, 13]: 10300 ng·h/mL
AUC [2, 14]: 11200 ng·h/mL
Cmax [2, 15]: 4960 ± 2650 ng/mL
Tmax [2, 17]: 2.45 ± 0.848 h
Tmax [2, 18]: 2.11 ± 0.553 h
half-life [2, 15]: 1.05 ± 0.16 h
half-life [2, 16]: 1.11 ± 0.263 h
Tmax ([2]; 340 mg, T max, day 14, dosing in the fasted state): ~0.5 h
half-life ([2]; irrespective of dosing regimen and day): ~1 h
lower C max in fed than fasted state [2, 19]: 25%
lower C max for 265 mg tablet than 256.5 mg capsule ([2]; day 1): 22%
lower C max in fed than fasted state [2, 21]: 30%
half-life ([3]; human, oral): < 1 h
Tmax ([3]; human, oral, 171 mg): 1 h
Tmax ([3]; human, oral, 205 mg): 0.5 h
Mean Ae ([4]; Day 1, ALZ-801 tablet 265 mg): 22.5 mg
Mean Ae ([4]; Day 7, ALZ-801 tablet 265 mg): 24.1 mg
CL renal ([4]; Day 1, ALZ-801 tablet 265 mg): 36.4 ± 10.7 mL/min
CL renal ([4]; Day 7, ALZ-801 tablet 265 mg): 35.9 ± 19.9 mL/min
pKa [9]: 7.69
solubility ([9]; water): > 200 mg/mL
tolerability ([10]; oral, capsule or tablet, healthy volunteers): well tolerated
dose-limiting toxicity or maximum tolerated dose ([10]; over 2 weeks of dosing at doses up to 342 mg twice daily): no dose-limiting toxicity or maximum tolerated dose (MTD) was observed; also recorded: no dose-limiting toxicity was observed
